For 18 molecules, Ki results are on record in PubChem BioAssay AID652191 (Vanderbilt Specialized Chemistry Center, 2013).

The source made the active and inactive calls. The rule behind the calls is not given here.

Chain of Metabotropic glutamate receptor 5 (Rattus norvegicus) (P31424 whole entry, looked up): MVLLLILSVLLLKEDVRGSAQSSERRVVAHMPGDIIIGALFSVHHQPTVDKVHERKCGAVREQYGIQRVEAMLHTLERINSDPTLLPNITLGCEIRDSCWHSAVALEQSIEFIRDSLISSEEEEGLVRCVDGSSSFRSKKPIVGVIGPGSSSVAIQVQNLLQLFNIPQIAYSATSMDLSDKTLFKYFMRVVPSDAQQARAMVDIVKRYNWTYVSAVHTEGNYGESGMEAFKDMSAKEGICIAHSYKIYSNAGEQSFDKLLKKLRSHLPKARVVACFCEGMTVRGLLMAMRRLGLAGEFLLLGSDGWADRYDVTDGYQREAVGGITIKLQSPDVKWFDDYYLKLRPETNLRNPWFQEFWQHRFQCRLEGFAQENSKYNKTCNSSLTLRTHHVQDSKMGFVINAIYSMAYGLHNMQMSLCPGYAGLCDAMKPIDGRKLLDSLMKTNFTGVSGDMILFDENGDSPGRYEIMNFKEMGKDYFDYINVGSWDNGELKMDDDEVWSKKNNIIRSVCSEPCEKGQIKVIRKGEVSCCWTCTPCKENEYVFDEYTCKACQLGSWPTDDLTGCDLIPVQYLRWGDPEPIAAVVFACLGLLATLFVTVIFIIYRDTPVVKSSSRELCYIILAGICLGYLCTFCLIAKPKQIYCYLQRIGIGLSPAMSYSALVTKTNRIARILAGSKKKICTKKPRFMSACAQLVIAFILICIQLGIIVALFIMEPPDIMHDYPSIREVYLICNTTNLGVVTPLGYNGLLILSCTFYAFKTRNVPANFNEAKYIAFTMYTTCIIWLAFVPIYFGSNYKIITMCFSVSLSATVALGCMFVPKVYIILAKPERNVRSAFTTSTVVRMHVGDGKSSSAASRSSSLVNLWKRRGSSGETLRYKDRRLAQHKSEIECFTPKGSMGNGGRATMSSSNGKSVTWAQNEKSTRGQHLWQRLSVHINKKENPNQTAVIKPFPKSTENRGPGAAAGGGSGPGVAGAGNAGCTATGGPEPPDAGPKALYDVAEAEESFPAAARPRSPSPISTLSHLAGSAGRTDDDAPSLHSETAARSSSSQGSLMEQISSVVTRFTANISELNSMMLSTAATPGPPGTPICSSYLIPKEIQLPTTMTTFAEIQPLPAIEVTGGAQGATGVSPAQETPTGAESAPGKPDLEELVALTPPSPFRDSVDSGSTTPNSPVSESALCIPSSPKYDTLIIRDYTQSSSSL

In the test the target is Metabotropic glutamate receptor 5 (Rattus norvegicus) (UniProt P31424). Put plainly: mGlu5 allosteric site binders, biochemical, rat, HEK293A membranes, three-point Ki (AID 652191). The conditions noted are these: rmGlu5 HEK293A membranes, [3H]methoxyPEPy displacement. Summed up: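 probe or stimulus = 2 nM [3H]methoxyPEPy | system = rat mGlu5 HEK293A cell membranes | schedule = 1 h shaking incubation of membranes, radioligand and compound, room temperature | medium = HBSS with HEPES and probenecid, pH 7.4 | evaluation = radioligand displacement by compound | measured by = Filter-bound radioactivity by scintillation counting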
On to `O=C(c1ccc(C#Cc2cccc(F)c2)nc1)N1CCOCC1`, for which the Ki (in general, the dissociation constant of the complex between target and ligand, obtained from inhibition or displacement) was “inactive”. The same measure for `CNC(=O)c1ccc(C#Cc2cccc(F)c2)cn1`: “inactive”. Regarding `O=C(c1ccc(C#Cc2cccc(F)c2)cc1)N1CCC1`, the Ki is 0.04 µM.

For the molecule `CNC(=O)c1ccc(C#Cc2cccc(F)c2)cc1`, the Ki entry is “inactive”.

In the case of `O=C(c1ccc(C#Cc2cccc(F)c2)cn1)N1CCCCC1`, the Ki is 0.01 µM. The same measure for `O=C(c1ccc(C#Cc2cccc(F)c2)cn1)N1CCC(F)(F)C1`: 0.01 µM; for `O=C(c1ccc(C#Cc2cccc(F)c2)nc1)N1CCC1`: “inactive”; for `O=C(c1ccc(C#Cc2cccc(F)c2)cn1)N1CCC(F)(F)CC1`: 0.00442 µM. The same measure for `O=C(c1ccc(C#Cc2cccc(F)c2)cn1)N1CC(F)C1`: 0.07 µM. `O=C(c1ccc(C#Cc2cccc(F)c2)cn1)N1CC(O)(c2ccccc2)C1`: the Ki entry was “inactive”. As to `O=C(c1ccc(C#Cc2cccc(F)c2)cn1)N1CCC(O)CC1`, the Ki result is “inactive”. Regarding `O=C(c1ccc(C#Cc2cccc(F)c2)cc1)N1CCOCC1`, the Ki entry is “inactive”. `CC1CCN1C(=O)c1ccc(C#Cc2cccc(F)c2)cn1` (stereo not drawn): the Ki was 0.00483 µM. Regarding `O=C(c1ccc(C#Cc2cccc(F)c2)cn1)N1CCCCCC1`, the Ki was 0.00382 µM.

Take `O=C(c1ccc(C#Cc2cccc(F)c2)cn1)N1CCOCC1`: the Ki was 0.07 µM. Next, `O=C(c1ccc(C#Cc2cccc(F)c2)cn1)N1CCC1`: 0.04 µM; `O=C(c1ccc(C#Cc2cccc(F)c2)cn1)N1CC2CC2C1` (stereo not drawn): 0.01 µM. The same measure for `O=C(c1ccc(C#Cc2cccc(F)c2)cn1)N1CCCC1`: 0.02 µM.
